Data from ChEMBL document CHEMBL1649064, “Antimalarial activity of novel 5-aryl-8-aminoquinoline derivatives” (J Med Chem, 2011).
Converted amounts (≈) assume the structure as drawn. The source made the active and inactive calls. The calls are words filed in the database; no cut-off is given here.

Tests used:
[1] = Half life in human microsomes by LC-MS/MS analysis; format: ADME, Microsome
In short: (§1)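 Microsomal stability run on a robotic sample processor in 96-well format, following an internal SOP. Parent compound quantified by LC-MS/MS with fast LC gradient or isocratic methods.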

[2] = Half life in mouse microsomes by LC-MS/MS analysis; format: ADME, Microsome; in short: as §1
[3] = tested on: Plasmodium berghei; assay: Prophylactic antimalarial activity against Plasmodium berghei infected Exoerythrocytic mouse model; format: functional
In short: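 Mice infected with P. berghei sporozoites by intravenous inoculation. Compounds given orally once daily for 3 days at up to 320 mg/kg/day. Read-out was cure and delay of patency in groups of 4 mice.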

[4] = tested on: Plasmodium falciparum; assay: Antimalarial activity against mefloquine-resistant Plasmodium falciparum CDC Sierra Leone 1 D6 after 48 hrs by [3H]hypoxanthine uptake assay; format: functional, organism-based
In short: (§2)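 Compounds dissolved in DMSO, diluted 400-fold in RPMI 1640 with 25 mM Hepes, 32 mM NaHCO₃ and 10% Albumax I, then 2-fold serial dilutions over 11 concentrations. Parasites exposed 48 h at 37 °C under 5% O₂/5% CO₂/90% N₂, then [³H]-hypoxanthine added for a further 18 h. DNA harvested onto glass filters and counted. IC50 from a nonlinear regression logistic dose-response model.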

[5] = tested on: Plasmodium falciparum; assay: Antimalarial activity against mefloquine-susceptible Plasmodium falciparum CDC Indochina 3 W2 after 48 hrs by [3H]hypoxanthine uptake assay; format: functional, organism-based; in short: as §2
[6] = tested on: RAW264.7; assay: Cytotoxicity against mouse RAW264.7 cells after 24 hrs by MTT assay; format: cell-based; details: RAW264.7, 24 h
In short: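 Macrophage line from ATCC, seeded at 2.5 × 10⁴ cells/well and left ~12 h. Drug stocks in DMSO, serially diluted to 0.29-48 μg/mL/well. Exposure 24 h, then drug removed and fresh medium added for a further 24 h recovery. Viability read by MTT. Controls were no-cell background, untreated cells and 0.6% DMSO. Duplicate runs, IC50 from sigmoidal variable-slope fit.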

[7] = Therapeutic index, ratio of IC50 for mouse RAW264.7 cells to IC50 for mefloquine-resistant Plasmodium falciparum CDC Sierra Leone 1 D6; format: cell-based; details: read-out: TI
In short: (§3)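 RAW 264.7 macrophages seeded at 2.5 × 10⁴ cells/well and pre-incubated about 12 h. Exposed 24 h to 0.29-48 μg/mL of DMSO-dissolved drug, then drug removed, fresh medium added and 24 h recovery. Viability by MTT, with background, untreated and 0.6% DMSO controls. Duplicate runs, IC50 by sigmoidal variable-slope fit. Index is the macrophage IC50 over the P. falciparum IC50.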

[8] = Therapeutic index, ratio of IC50 for mouse RAW264.7 cells to IC50 for mefloquine-susceptible Plasmodium falciparum CDC Indochina 3 W2; format: cell-based; details: read-out: TI; in short: as §3
[9] = tested on: Plasmodium berghei; assay: Prophylactic antimalarial activity against Plasmodium berghei infected Exoerythrocytic mouse model at 320 mg/kg, po for 3 days; format: functional, organism-based; design: dose 320 mg/kg
In short: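 Mice infected with P. berghei sporozoites by intravenous inoculation. Compound given orally daily for 3 days. Read-outs were cure and delay of patency.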

In the case of COc1cc(C)c2c(Oc3cccc(C(F)(F)F)c3)c(OC)cc(NC(C)CCCN)c2n1 (stereo not drawn) [TAFENOQUINE], the half-life [1] is reported as > 60 min, the half-life [2] is reported as > 60 min and the MAC [3] is reported as 7.5 mg/kg/day. For the same compound, the MTD [3] was 120 mg/kg/day, the IC50 [4] was 2.7 µg/mL (≈ 5.83 µM) and the IC50 [5] was 0.8 µg/mL (≈ 1.73 µM). The IC50 [6] was 5.9 µg/mL (≈ 12.7 µM), the selectivity ratio [7] was 2.2 and the selectivity ratio [8] was 7.38.
For COc1cc(NC(C)CCCN)c2ncccc2c1 (stereo not drawn) [PRIMAQUINE], the half-life [1] was > 60 min, the half-life [2] was 21 min and the MAC [3] was 60 mg/kg/day. For the same compound, the MTD [3] was <120 mg/kg/day, the IC50 [4] was 2.1 µg/mL (≈ 8.1 µM) and the IC50 [5] was 0.9 µg/mL (≈ 3.47 µM). It also gave an IC50 [6] of 38.7 µg/mL (≈ 149 µM), a selectivity ratio [7] of 18.4 and a selectivity ratio [8] of 43.
With COc1cc(NC(C)CCCNC(=O)OC(C)(C)C)c2nc(C(F)(F)F)cc(C)c2c1-c1ccc(C(F)(F)F)cc1 (stereo not drawn) the half-life [1] was 30 min, the half-life [2] was 16 min and the MAC [3] was >960 mg/kg/day. The MTD [3] was >960 mg/kg/day, the Activity [9] was “inactive” and the IC50 [4] was 1.3 µg/mL (≈ 2.22 µM). For the same compound, the IC50 [5] was 1.4 µg/mL (≈ 2.39 µM), the IC50 [6] was > 48 µg/mL and the selectivity ratio [7] was > 36. The selectivity ratio [8] was > 34.
In the case of COc1cc(NC(C)CCCNC(=O)OC(C)(C)C)c2nc(C(F)(F)F)cc(C)c2c1-c1cccc(C)c1 (stereo not drawn), the half-life [1] is reported as 13 min, the half-life [2] is reported as 11 min and the MAC [3] is reported as >960 mg/kg/day. For the same compound, the MTD [3] was >960 mg/kg/day, the Activity [9] was “inactive” and the IC50 [4] was 0.2 µg/mL (≈ 0.376 µM). For the same compound, the IC50 [5] was 0.9 µg/mL (≈ 1.69 µM), the IC50 [6] was > 48 µg/mL and the selectivity ratio [7] was > 240. For the same compound, the selectivity ratio [8] was > 59.
For COc1cccc(-c2c(OC)cc(NC(C)CCCNC(=O)OC(C)(C)C)c3nc(C(F)(F)F)cc(C)c23)c1 (stereo not drawn), the half-life [1] was 9 min, the half-life [2] was 8 min and the MAC [3] was >960 mg/kg/day. For the same compound, the MTD [3] was >960 mg/kg/day, the Activity [9] was “inactive” and the IC50 [4] was 0.3 µg/mL (≈ 0.548 µM). For the same compound, the IC50 [5] was 0.6 µg/mL (≈ 1.1 µM), the IC50 [6] was > 80.2 µg/mL and the selectivity ratio [7] was > 267. For the same compound, the selectivity ratio [8] was > 134.
With COc1cccc(-c2c(OC)cc(NC(C)CCCN)c3nc(C(F)(F)F)cc(C)c23)c1.O=C(O)CCC(=O)O (stereo not drawn) the half-life [1] was > 60 min, the half-life [2] was > 60 min and the IC50 [4] was 0.3 µg/mL. The IC50 [5] was 0.6 µg/mL, the IC50 [6] was 1.5 µg/mL and the selectivity ratio [7] was 5. The selectivity ratio [8] was 2.5.
In the case of COc1cc(NC(C)CCCNC(=O)OC(C)(C)C)c2nc(C(F)(F)F)cc(C)c2c1-c1cccc(C(F)(F)F)c1 (stereo not drawn), the half-life [1] is reported as 18 min, the half-life [2] is reported as 18 min and the MAC [3] is reported as >960 mg/kg/day. For the same compound, the MTD [3] was >960 mg/kg/day, the Activity [9] was “inactive” and the IC50 [4] was 1.1 µg/mL (≈ 1.88 µM). For the same compound, the IC50 [5] was 2.8 µg/mL (≈ 4.78 µM), the IC50 [6] was > 48 µg/mL and the selectivity ratio [7] was > 39.7. The selectivity ratio [8] was > 17.
For COc1cc(C)c2c(-c3ccc(C(F)(F)F)cc3)c(OC)cc(NC(C)CCCN)c2n1.O=C(O)CCC(=O)O (stereo not drawn), the half-life [1] was > 60 min, the half-life [2] was > 60 min and the MAC [3] was >480 mg/kg/day. The MTD [3] was >480 mg/kg/day, the Activity [9] was “inactive” and the IC50 [4] was 2.2 µg/mL. The IC50 [5] was 1.3 µg/mL, the IC50 [6] was 1.2 µg/mL and the selectivity ratio [7] was 0.54. It also gave a selectivity ratio [8] of 0.92.
For COc1cc(C)c2c(-c3ccccc3)c(OC)cc(NC(C)CCCN)c2n1.O=C(O)CCC(=O)O (stereo not drawn), the half-life [1] was > 60 min, the half-life [2] was > 60 min and the IC50 [4] was 3.2 µg/mL. For the same compound, the IC50 [5] was 1.3 µg/mL, the IC50 [6] was 1.9 µg/mL and the selectivity ratio [7] was 0.59. The selectivity ratio [8] was 1.46.
With COc1cc(C)c2c(-c3cccc(C(F)(F)F)c3)c(OC)cc(NC(C)CCCN)c2n1.O=C(O)CCC(=O)O (stereo not drawn) the half-life [1] was > 60 min, the half-life [2] was > 60 min and the MAC [3] was >480 mg/kg/day. The MTD [3] was >480 mg/kg/day, the Activity [9] was “inactive” and the IC50 [4] was 2.7 µg/mL. It also gave an IC50 [5] of 1.3 µg/mL, an IC50 [6] of 1.3 µg/mL and a selectivity ratio [7] of 0.48. It also gave a selectivity ratio [8] of 1.
In the case of COc1cc(NC(C)CCCN)c2nc(C(F)(F)F)cc(C)c2c1-c1cccc(C)c1.O=C(O)CCC(=O)O (stereo not drawn), the half-life [1] is reported as > 60 min, the half-life [2] is reported as > 60 min and the IC50 [4] is reported as 0.2 µg/mL. The IC50 [5] was 0.9 µg/mL, the IC50 [6] was 1.8 µg/mL and the selectivity ratio [7] was 9. For the same compound, the selectivity ratio [8] was 2.
With COc1cc(NC(C)CCCN)c2nc(C(F)(F)F)cc(C)c2c1-c1ccc(C(F)(F)F)cc1.O=C(O)CCC(=O)O (stereo not drawn) the half-life [1] was > 60 min, the half-life [2] was > 60 min and the IC50 [4] was 1.7 µg/mL. For the same compound, the IC50 [5] was 0.8 µg/mL, the IC50 [6] was 10.1 µg/mL and the selectivity ratio [7] was 5.94. For the same compound, the selectivity ratio [8] was 12.6.
For COc1cc(C)c2c(-c3cccc(C)c3)c(OC)cc(NC(C)CCCN)c2n1.O=C(O)CCC(=O)O (stereo not drawn), the half-life [1] was > 60 min, the half-life [2] was > 60 min and the MAC [3] was 960 mg/kg/day. The MTD [3] was 960 mg/kg/day, the Activity [9] was “Active” and the IC50 [4] was 1.3 µg/mL. It also gave an IC50 [5] of 0.7 µg/mL, an IC50 [6] of 1.9 µg/mL and a selectivity ratio [7] of 1.46. It also gave a selectivity ratio [8] of 2.71.
With COc1cccc(-c2c(OC)cc(NC(C)CCCN)c3nc(OC)cc(C)c23)c1.O=C(O)CCC(=O)O (stereo not drawn) the half-life [1] was > 60 min, the half-life [2] was > 60 min and the MAC [3] was >480 mg/kg/day. For the same compound, the MTD [3] was >480 mg/kg/day, the Activity [9] was “inactive” and the IC50 [4] was 2.8 µg/mL. For the same compound, the IC50 [5] was 0.8 µg/mL, the IC50 [6] was 3.1 µg/mL and the selectivity ratio [7] was 1.11. The selectivity ratio [8] was 3.87.
In the case of COc1cc(C)c2c(-c3ccc(Cl)c(Cl)c3)c(OC)cc(NC(C)CCCN)c2n1.O=C(O)CCC(=O)O (stereo not drawn), the half-life [1] is reported as > 60 min, the half-life [2] is reported as > 60 min and the MAC [3] is reported as >480 mg/kg/day. The MTD [3] was 120 mg/kg/day, the Activity [9] was “inactive” and the IC50 [4] was 2.9 µg/mL. It also gave an IC50 [5] of 1.2 µg/mL, an IC50 [6] of 1.7 µg/mL and a selectivity ratio [7] of 0.58. It also gave a selectivity ratio [8] of 1.42.
For COc1cc(NC(C)CCCN)c2nc(C(F)(F)F)cc(C)c2c1-c1ccccc1.O=C(O)CCC(=O)O (stereo not drawn), the half-life [1] was > 60 min, the half-life [2] was > 60 min and the MAC [3] was >960 mg/kg/day. The MTD [3] was 480 mg/kg/day, the Activity [9] was “inactive” and the IC50 [4] was 2.8 µg/mL. The IC50 [5] was 1.4 µg/mL, the IC50 [6] was 3.1 µg/mL and the selectivity ratio [7] was 1.11. For the same compound, the selectivity ratio [8] was 2.21.
With COc1cc(NC(C)CCCN)c2nc(C(F)(F)F)cc(C)c2c1-c1cccc(C(F)(F)F)c1.O=C(O)CCC(=O)O (stereo not drawn) the half-life [1] was > 60 min, the half-life [2] was > 60 min and the IC50 [4] was 1.4 µg/mL. For the same compound, the IC50 [5] was 0.5 µg/mL, the IC50 [6] was 1.5 µg/mL and the selectivity ratio [7] was 1.07. For the same compound, the selectivity ratio [8] was 3.
